Each block holds one molecule with its values, some of them ahead of it. The source made the active and inactive calls. The rule behind the calls is not given here.
How the values were obtained:
SH-SY5Y [1] = experiment: Cytotoxicity against human SH-SY5Y cells assessed as reduction in cell viability at 5 to 10 uM measured after 24 hrs by MTS assay; type: cell-based
How it was run: (§1)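 SH-SY5Y human neuroblastoma cells grown in Advanced DMEM with 10% FBS at 37 °C, 5% CO2, and switched to serum-depleted medium before treatment. Compounds (20 mM DMSO stocks) were applied at 5, 10 or 50 μM for 24 h. Viability read by MTS assay.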

[2] = Cytotoxicity against human SH-SY5Y cells assessed as cell viability at 50 uM measured after 24 hrs by MTS assay relative to control; type: cell-based; settings: read-out: Activity; how it was run: as §1
SH-SY5Y [3] = experiment: Neuroprotective activity against 6-OHDA-induced toxicity in human SH-SY5Y cells assessed as LDH release at 5 uM pretreated for 30 mins followed by 6-OHDA challenge and measured after 24 hrs by cytotox-onetm homogeneous membrane integrity assay (reference value: 135%); type: functional
SH-SY5Y [4] = experiment: Neuroprotective activity against 6-OHDA-induced toxicity in human SH-SY5Y cells assessed as reduction in propidium iodide positive cells at 5 uM pretreated for 30 mins followed by 6-OHDA challenge and measured after 24 hrs by propidium iodide staining-based flow cytometric analysis relative to 6-OHDA; type: functional
How it was run: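 SH-SY5Y cells were grown in Advanced DMEM with 10% FBS at 37 °C, 5% CO2 to 80% confluence, then switched to serum-depleted medium. Compound (5 μM, from a 20 mM DMSO stock) was added 30 min before 6-OHDA (100 μM). After 24 h, PI staining was read by flow cytometry. Runs were n ≥ 2, each in duplicate, with one-way ANOVA and Bonferroni.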

[5] = Apparent permeability in Sprague-Dawley rat ileum at 50 uM measured after 20 mins LC-MS/MS analysis; type: ADME, tissue-based
[6] = Thermodynamic solubility of the compound in pH 7.4 phosphate buffered saline assessed per […] at 7 to 9 mg incubated for 24 hrs under shaking condition by HPLC analysis; type: physicochemical; settings: in vitro, pH 7.4, 24 h
[7] = Chemical stability of the compound in D2O measured incubated for >1 year at room temperature under dark condition by NMR analysis; type: physicochemical
[8] = Photoisomerization of the compound in D2O incubated for 7 days under sunlight by NMR analysis
[9] = target: T1, Amine oxidase [flavin-containing] A (Mus musculus, UniProt Q64133); experiment: Inhibition of MAOA in Swiss mouse brain homogenates assessed as residual activity at 50 uM using 5-HT as substrate preincubated for 10 mins followed by substrate addition by amplex red reagent-based horseradish peroxidase-coupled fluorescence assay relative to control; type: tissue-based; settings: read-out: Activity
T1 sequence (Q64133 whole entry): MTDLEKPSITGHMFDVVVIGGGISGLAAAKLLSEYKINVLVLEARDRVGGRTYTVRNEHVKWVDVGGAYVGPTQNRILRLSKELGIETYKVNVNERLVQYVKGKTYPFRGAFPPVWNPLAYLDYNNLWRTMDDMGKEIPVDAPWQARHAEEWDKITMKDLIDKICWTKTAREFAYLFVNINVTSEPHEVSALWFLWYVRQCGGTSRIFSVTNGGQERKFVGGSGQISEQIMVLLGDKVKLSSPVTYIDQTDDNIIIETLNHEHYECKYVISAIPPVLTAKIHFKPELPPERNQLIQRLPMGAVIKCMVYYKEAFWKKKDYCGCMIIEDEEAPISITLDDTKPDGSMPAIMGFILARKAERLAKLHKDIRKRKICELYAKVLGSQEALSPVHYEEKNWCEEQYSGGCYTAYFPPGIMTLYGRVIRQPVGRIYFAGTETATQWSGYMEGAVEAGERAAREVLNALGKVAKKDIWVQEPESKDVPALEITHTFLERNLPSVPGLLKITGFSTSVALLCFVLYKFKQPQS

Mus musculus [10] = experiment: Ex vivo inhibition of MAOA in Swiss mouse brain homogenates assessed as residual activity at 60 mg/kg, ip measured after 30 mins using 5-HT as substrate by amplex red reagent-based horseradish peroxidase-coupled fluorescence assay relative to control; type: functional
How it was run: (§2)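 Male Swiss mice (n = 3 per group) received 60 mg/kg ip in 0.9% saline, or saline alone, 30 min before brain homogenate preparation. […] Residual activity reported as mean ± SD, n = 1 in triplicate.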

Mus musculus [11] = experiment: Ex vivo inhibition of MAOA/MAOB in Swiss mouse brain homogenates assessed as residual activity at 60 mg/kg, ip measured after 30 mins using p-tyramine as substrate by amplex red reagent-based horseradish peroxidase-coupled fluorescence assay relative to control; type: functional; how it was run: as §2
Mus musculus [12] = experiment: Ex vivo inhibition of MAOA in ip dosed Swiss mouse brain homogenates measured after 30 mins using 5-HT as substrate by amplex red reagent-based horseradish peroxidase-coupled fluorescence assay; type: functional
Mus musculus [13] = experiment: Ex vivo inhibition of MAOA in Swiss mouse brain homogenates assessed as residual activity at 0.3 mg/kg, ip measured after 30 mins using 5-HT as substrate by amplex red reagent-based horseradish peroxidase-coupled fluorescence assay relative to control; type: functional
Mus musculus [14] = experiment: Ex vivo inhibition of MAOA in Swiss mouse brain homogenates assessed as residual activity at 0.3 mg/kg, ip administered once daily for 10 days measured 30 mins post-last dose using 5-HT as substrate by amplex red reagent-based horseradish peroxidase-coupled fluorescence assay relative to control; type: functional
Mus musculus [15] = experiment: Ex vivo inhibition of MAOA in Swiss mouse brain homogenates assessed as residual activity at 30 mg/kg, po administered via gavage measured after 90 mins using 5-HT as substrate by amplex red reagent-based horseradish peroxidase-coupled fluorescence assay relative to control; type: functional
[16] = Apparent permeability across absorptive direction in Sprague-Dawley rat ileum at 50 uM measured after 20 mins LC-MS/MS analysis; type: ADME, tissue-based
[17] = Apparent permeability across eliminatory direction in Sprague-Dawley rat ileum at 50 uM measured after 20 mins LC-MS/MS analysis; type: ADME, tissue-based
Mus musculus [18] = experiment: Antidepressant-like activity in Swiss mouse assessed as reduction in immobility time at 1 to 30 mg/kg, ip administered as single dose for 30 mins prior to testing measured for last 4 mins of 6 mins test by tail suspension test; type: functional, organism-based
Mus musculus [19] = experiment: Antianxiety activity in Swiss mouse assessed as increase in open arm entries at 3 mg/kg, ip measured after 30 mins and monitored for 5 mins by elevated plus maze test relative to control; type: functional
Mus musculus [20] = experiment: Antianxiety activity in Swiss mouse assessed as increase in time spent in open arm entries at 3 mg/kg, ip measured after 30 mins and monitored for 5 mins by elevated plus maze test relative to control; type: functional
Mus musculus [21] = experiment: Effect on spontaneous locomotor activity in Swiss mouse assessed as change in number of light beam crossings at 3 mg/kg, ip measured after 30 mins and monitored for 5 mins; type: ADME, organism-based; settings: in vivo
Mus musculus [22] = experiment: Antidepressant-like activity in Swiss mouse assessed as reduction in immobility time at 0.3 mg/kg, ip administered once daily for 10 days measured for last 4 mins of 6 mins test at 30 mins post-last dose test by tail suspension test; type: functional, organism-based
How it was run: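 Male Swiss mice injected ip daily with 0.3 mg/kg in 0.9% saline for 10 days (n = 10; saline controls n = 8). Tail suspension test on day 10, 30 min after the injection. Immobility time reported as mean ± SEM and compared by unpaired t-test.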

Mus musculus [23] = experiment: Antianxiety activity in Swiss mouse at 0.3 mg/kg, ip […] and monitored for 5 mins by elevated plus maze test; type: functional, organism-based
Mus musculus [24] = experiment: Effect on spontaneous locomotor activity in Swiss mouse assessed as change in number of light beam crossings at 0.3 mg/kg, ip administered […] and monitored for 5 mins; type: ADME, organism-based; settings: in vivo
[25] = Toxicity in Swiss mouse assessed as change in body weight at 0.3 mg/kg, ip administered once daily for 10 days measured during compound dosing; type: organism-based; settings: in vivo, 240 h
[26] = Toxicity in Swiss mouse assessed as change in behavior at 0.3 mg/kg, ip administered once daily for 10 days measured during compound dosing; type: organism-based; settings: in vivo, 240 h

Structure (SMILES): C#CCN1CCC(/C=C/c2ccc(C(F)(F)F)cc2)CC1.Cl
Activity (SH-SY5Y [1]): Non-Toxic
viability at 24 h, 50 µM [2]: > 80%
Activity (SH-SY5Y [3]): 87%
fold change (FC) (SH-SY5Y [4]): 0.65
Papp [5]: Impermeable

Therm solubility [6]: ≥ 34.4 mg/mL
Stability [7]: Stable
activity at 50 µM [9]: -1.3%
inhibition (Mus musculus [12]): Dose-dependent effect
Papp A→B at 20 min, 50 µM [16]: 10.8 ×10⁻⁶ cm/s
Papp at 20 min, 50 µM [17]: 35.4 ×10⁻⁶ cm/s
Structure (SMILES): C#CCN1CCC(/C=C\c2cccc(F)c2)CC1.Cl
Drug metabolism [8]: Metabolite not detected
Activity (SH-SY5Y [1]): Non-Toxic
viability at 24 h, 50 µM [2]: > 80%
Activity (Mus musculus [10]): 1.6%
Activity (Mus musculus [11]): 14.2%
ED50 (Mus musculus [12]; 0.5 h): 0.43 mg/kg
Activity (Mus musculus [13]): 67.8%
Activity (Mus musculus [14]): 9.5%
Activity (Mus musculus [15]): 45.3%
Activity (Mus musculus [18]): inactive
fold change (FC) (Mus musculus [19]): 2
fold change (FC) (Mus musculus [20]): 2.1
Activity (Mus musculus [21]): Non-Toxic
Activity (Mus musculus [22]): Active
Activity (Mus musculus [23]): inactive
Activity (Mus musculus [24]): Non-Toxic
Activity [25]: Non-Toxic
Activity [26]: Non-Toxic

— ChEMBL document CHEMBL4321878, “Stereoselective Activity of 1-Propargyl-4-styrylpiperidine-like Analogues That Can Discriminate between Monoamine Oxidase Isoforms A and B” (J Med Chem, 2020)
